Data from article PMC7043261 (Pharmacology Research & Perspectives, 2020).

Legend:
catalepsy = details: ref 13 (Ahn et al (2011)); cited from earlier work
[1] = test system: CFA‐induced mechanical allodynia in rats; details: cited from earlier work; for mechanical allodynia on CFA‐induced inflammatory pain: rats
[2] = test system: motor coordination in rats; test: Motor coordination; type: in vivo; details: rat, p.o., cut‐off 200 s
In short: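 Male Sprague‐Dawley rats were trained at 20 rpm on 2 consecutive days, up to five trials, until they walked ≥200 s. They were retrained in two sessions on test day; rats reaching the criterion once were used. Time on the rod (cut‐off 200 s) was recorded 1 h after the oral test compound or 2 h after pregabalin. n=10, mean ± SEM; Steel's test.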

[3] = test system: CCI‐induced mechanical allodynia in rats; test: CCI‐induced neuropathic pain; type: in vivo; details: rat, 4 hours
In short: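 Male Sprague‐Dawley rats. Under anesthesia, the left sciatic nerve was loosely tied with four ligatures at 1 mm intervals; in shams the right nerve was exposed but not ligated. On day 14 after surgery, the test compound (0.5% HPMC suspension) or pregabalin (saline) was given orally at 10 mL/kg 4 h before PWT. PWT was measured by von Frey up‐down method. n=8, mean ± SEM; Steel's or Wilcoxon test.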

[4] = test system: formalin‐induced pain responses in rats; test: Formalin test; type: in vivo; details: rat; for formalin‐induced pain responses, early phase: 0 to 10 minutes; for formalin‐induced pain responses, late phase: 10 to 45 minutes
In short: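 Male Wistar rats received oral dosing 1 h before injection: test compound in 0.5% HPMC or pregabalin in saline, 10 mL/kg. Then 0.5% formalin (50 µL) was injected into the left hind‐paw plantar surface. Flinching, licking and biting time was scored manually over 45 min: early phase 0–10 min, late phase 10–45 min. n=6, mean ± SEM; Dunnett's or Student's t‐test.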

[5] = test system: formalin‐induced pain responses in rats; details: ref 34 (Maione et al (2007)); cited from earlier work
motor coordination = details: ref 17 (Watabiki et al (2017)); cited from earlier work
catalepsy in rats = test: Catalepsy; type: in vivo; details: rat, cut‐off 90 s
PAF (h) = PAF (h) (Homo sapiens, UniProt P25105); test: Cerep BioPrint profiling and follow-up IC50; type: binding
[6] = test system: AEA concentrations in rat brain; test: AEA concentrations in rat brain; type: in vivo
rat FAAH = target: T1, rat FAAH (Rattus norvegicus, UniProt P97612); test: FAAH inhibition, rat brain microsomes, AAMCA fluorescence, IC50; type: biochemical
T1 sequence (P97612 1-579): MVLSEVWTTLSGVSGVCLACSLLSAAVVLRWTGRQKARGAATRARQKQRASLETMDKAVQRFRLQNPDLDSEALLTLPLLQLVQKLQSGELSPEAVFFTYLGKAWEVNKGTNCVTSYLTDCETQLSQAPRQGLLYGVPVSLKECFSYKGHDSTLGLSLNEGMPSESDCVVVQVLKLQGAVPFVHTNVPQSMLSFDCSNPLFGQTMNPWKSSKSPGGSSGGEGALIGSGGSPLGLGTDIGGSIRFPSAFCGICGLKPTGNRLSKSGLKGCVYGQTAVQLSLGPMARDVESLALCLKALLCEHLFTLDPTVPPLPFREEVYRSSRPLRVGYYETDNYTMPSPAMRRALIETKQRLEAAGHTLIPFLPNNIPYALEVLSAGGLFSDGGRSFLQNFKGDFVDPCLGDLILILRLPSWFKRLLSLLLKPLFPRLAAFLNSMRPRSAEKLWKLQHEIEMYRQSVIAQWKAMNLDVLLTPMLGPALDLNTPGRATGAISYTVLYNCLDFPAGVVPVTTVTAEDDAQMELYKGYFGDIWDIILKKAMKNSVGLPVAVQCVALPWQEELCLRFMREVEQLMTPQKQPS

5-HT2B (h) = 5-HT2B (h) (Homo sapiens, UniProt P41595); test: Cerep BioPrint profiling and follow-up IC50; type: binding
[7] = test system: CFA‐induced mechanical allodynia in rats; test: CFA‐induced inflammatory pain; type: in vivo; details: rat, 1 and 4 hours after administration
In short: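 Male Sprague‐Dawley rats received 50% CFA intraplantar (0.1 mL, right hind paw). PWT was measured 5 days later by von Frey up‐down method. The test compound (0.5% HPMC suspension) was dosed orally 1 h before PWT. Naproxen (0.5% methylcellulose) was dosed orally 4 h before PWT. Dosing volume 10 mL/kg. n=9, mean ± SEM; Steel's or Wilcoxon test.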

[8] = target: T2, human monoacylglycerol lipase (MAGL) (Homo sapiens, UniProt Q99685); test: MAGL inhibitor screening assay kit; type: biochemical; details: 30 μmol/L
T2 sequence (Q99685 1-303): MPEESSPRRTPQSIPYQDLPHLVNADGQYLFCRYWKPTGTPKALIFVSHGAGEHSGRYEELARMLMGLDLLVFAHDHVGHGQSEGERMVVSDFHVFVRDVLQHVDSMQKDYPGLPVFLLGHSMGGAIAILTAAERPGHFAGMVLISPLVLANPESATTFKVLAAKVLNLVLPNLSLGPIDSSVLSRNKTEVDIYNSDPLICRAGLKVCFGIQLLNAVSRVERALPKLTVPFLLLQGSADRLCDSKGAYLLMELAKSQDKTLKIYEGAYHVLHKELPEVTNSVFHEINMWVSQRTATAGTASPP

[9] = Pharmacokinetic study in rats; type: in vivo; details: male, Sprague-Dawley, rat, plasma
In short: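 Male Sprague‐Dawley rats. IV dose: 1 mg/kg in 40% dimethylacetamide/40% PEG400/20% water (1 mL/kg). Oral doses: 0.3, 1, 3 mg/kg as 0.5% HPMC suspension. Serial plasma was obtained by centrifugation (2,150g, 15 min, 4°C), extracted with ethyl acetate by supported‐liquid extraction, and reconstituted in 45% acetonitrile/55% 10 mmol/L ammonium acetate. Analysis by LC‐MS/MS; noncompartmental parameters.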

human FAAH = target: T3, human FAAH (Homo sapiens, UniProt O00519); test: FAAH inhibition, human microsomes; type: biochemical
T3 sequence (O00519 1-579): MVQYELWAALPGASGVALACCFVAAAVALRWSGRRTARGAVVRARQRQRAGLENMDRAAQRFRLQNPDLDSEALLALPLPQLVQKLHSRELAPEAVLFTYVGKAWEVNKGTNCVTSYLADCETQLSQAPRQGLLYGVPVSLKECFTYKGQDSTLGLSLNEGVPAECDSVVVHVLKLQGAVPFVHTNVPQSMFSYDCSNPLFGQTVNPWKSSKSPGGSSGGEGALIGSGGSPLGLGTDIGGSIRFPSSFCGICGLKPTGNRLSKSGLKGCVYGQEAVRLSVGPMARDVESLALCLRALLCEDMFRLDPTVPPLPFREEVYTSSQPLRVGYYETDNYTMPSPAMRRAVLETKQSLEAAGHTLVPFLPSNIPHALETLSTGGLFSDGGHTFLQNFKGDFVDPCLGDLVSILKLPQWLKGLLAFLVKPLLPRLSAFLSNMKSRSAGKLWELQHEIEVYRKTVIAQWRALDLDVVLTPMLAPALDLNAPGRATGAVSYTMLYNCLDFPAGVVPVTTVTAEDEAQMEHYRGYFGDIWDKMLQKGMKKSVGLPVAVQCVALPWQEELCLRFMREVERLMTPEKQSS

[10] = test system: partial sciatic nerve ligation‐induced mechanical allodynia; details: rats; cited from earlier work
[11] = test system: spinal nerve ligation‐induced mechanical allodynia; details: rats; single systemic administration; cited from earlier work
[12] = 30 mg/kg p.o. 1 hour before formalin

Chain of 5-HT2B (h) (P41595 whole entry): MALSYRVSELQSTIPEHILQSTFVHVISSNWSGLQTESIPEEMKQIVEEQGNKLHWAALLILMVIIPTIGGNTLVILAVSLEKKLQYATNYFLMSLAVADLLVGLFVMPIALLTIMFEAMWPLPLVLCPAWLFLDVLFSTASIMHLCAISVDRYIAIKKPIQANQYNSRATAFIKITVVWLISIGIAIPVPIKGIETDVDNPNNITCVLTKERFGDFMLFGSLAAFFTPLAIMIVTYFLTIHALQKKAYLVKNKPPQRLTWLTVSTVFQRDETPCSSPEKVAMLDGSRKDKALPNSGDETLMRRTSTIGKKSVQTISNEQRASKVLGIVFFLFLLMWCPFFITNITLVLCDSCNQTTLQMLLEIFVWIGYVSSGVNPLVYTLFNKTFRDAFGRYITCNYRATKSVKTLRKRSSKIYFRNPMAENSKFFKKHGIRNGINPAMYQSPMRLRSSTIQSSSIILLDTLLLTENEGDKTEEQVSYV
Chain of PAF (h) (P25105 whole entry): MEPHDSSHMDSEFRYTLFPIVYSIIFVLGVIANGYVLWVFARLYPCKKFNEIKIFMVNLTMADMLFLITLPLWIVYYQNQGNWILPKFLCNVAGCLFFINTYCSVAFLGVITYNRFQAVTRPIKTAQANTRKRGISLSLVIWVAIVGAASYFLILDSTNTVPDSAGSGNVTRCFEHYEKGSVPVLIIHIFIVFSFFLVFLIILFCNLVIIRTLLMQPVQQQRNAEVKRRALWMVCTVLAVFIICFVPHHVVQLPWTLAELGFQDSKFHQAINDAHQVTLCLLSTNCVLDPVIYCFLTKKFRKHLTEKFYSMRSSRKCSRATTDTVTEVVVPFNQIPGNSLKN

For `O=C(Nc1cccnn1)N1CCC(=Cc2cccc(Oc3ccc(C(F)(F)F)cn3)c2)CC1` [PF‐04457845, N‐pyridazin‐3‐yl‐4‐(3‐{[5‐(trifluoromethyl)pyridin‐2‐yl]oxy}benzylidene)piperidine‐1‐carboxamide], the effects on catalepsy (catalepsy) is listed as “no effects on catalepsy up to 100‐fold higher dose”, the “mechanical allodynia on CFA‐induced inflammatory pain” value [1] is listed as “improved mechanical allodynia” and the “minimum effective dose in CFA‐induced inflammatory pain” value ([1]; ref 13 (Ahn et al (2011))) is listed as 0.1 mg/kg.
In the case of `CC(C)C[C@H](CN)CC(=O)O` [Pregabalin, 3(S)‐(aminomethyl)‐5‐methylhexanoic acid, reference compound], the “Duration (s) on rotarod” value ([2]; 10 mg/kg, 2 h) is reported as 199 ± 1 s, the “Duration (s) on rotarod” value ([2]; 30 mg/kg, 2 h) is reported as 167 ± 14 s and the “mechanical allodynia (PWT), CCI‐induced neuropathic pain” value ([3]; pregabalin 30 mg/kg p.o.) is reported as “significantly antagonized”. The “formalin‐induced pain responses, early phase” value [4, 12] was “Neither PKM‐833 nor pregabalin changed” and the “formalin‐induced pain responses, late phase” value [4, 12] was “significantly reduced”.
In the case of `O=C(Nc1cccnc1)N1CCC(Cc2cccc(Oc3ccc(C(F)(F)F)cn3)c2)CC1` [PF‐3845, N‐3‐pyridinyl‐4‐[[3‐[[5‐(trifluoromethyl)‐2‐pyridinyl]oxy]phenyl]methyl]‐1‐piperidinecarboxamide], the “mechanical allodynia on CFA‐induced inflammatory pain” value [1] is listed as “improved mechanical allodynia”.
For `CCCCC/C=C\C/C=C\C/C=C\C/C=C\CCCC(=O)NCCc1c[nH]c2ccc(O)cc12` [AA‐5‐HT, N‐arachidonoyl‐serotonin], the “formalin‐induced pain responses” value [5] is given as “significantly decreased formalin‐induced pain responses only in the late phase”.
For `O=C(Nc1ccccc1)C1CCN(C(=O)Oc2cccnc2)CC1` [ASP8477, 3‐pyridyl 4‐(phenylcarbamoyl)piperidine‐1‐carboxylate], the “effect on motor coordination” value (motor coordination) is given as “did not affect motor coordination up to 30 mg/kg”.
In the case of `CS(=O)(=O)O.Cc1c(C(=O)c2cccc3ccccc23)c2cccc3c2n1[C@H](CN1CCOCC1)CO3` [WIN 55,212‐2, (R)‐(+)‐(2,3; dihydro‐5‐methyl‐3‐(4‐morpholinylmethyl)pyrrolo[1.2.3‐de]‐1,4‐benzoxazin‐6‐yl)‐1‐naphthalenylmethanone mesylate, reference compound], the “Duration (s), catalepsy” value (catalepsy in rats; 3 mg/kg, s.c., 1 h) is reported as 13 ± 2 s and the “Duration (s), catalepsy” value (catalepsy in rats; 3 mg/kg, s.c., 4 h) is reported as 77 ± 7 s.
In the case of `O=C(Nc1cccnn1)N1CCN([C@@H]2CCOc3cc(C(F)(F)F)ccc32)CC1` [PKM‐833, (R)‐N‐(pyridazin‐3‐yl)‐4‐(7‐(trifluoromethyl)chroman‐4‐yl)piperazine‐1‐carboxamide], the IC50 (PAF (h)) is reported as 2300 nM, the “AEA concentrations in rat brain, time course” value ([6]; 1 mg/kg p.o., 1 to 48 hours before decapitation) is reported as “significantly elevated for 8 hours but not at 24 and 48 hours” and the “AEA concentrations in rat brain, dose dependence” value ([6]; 0.3‐3 mg/kg p.o., 1 hour before decapitation) is reported as “significant effects at doses of 1 and 3 mg/kg”. The IC50 (rat FAAH) was 10 ± 3 nM, the IC50 (5-HT2B (h)) was 6.4 µM and the “Duration (s) on rotarod” value ([2]; 10 mg/kg, 1 h) was 200 ± 0 s. For the same molecule, the “Duration (s) on rotarod” value ([2]; 30 mg/kg, 1 h) was 195 ± 6 s, the “mechanical allodynia (PWT), CFA‐induced inflammatory pain” value ([7]; 0.3 to 3 mg/kg p.o.) was “significantly suppressed” and the “Duration (s), catalepsy” value (catalepsy in rats; 10 mg/kg, p.o., 1 h) was 0.5 ± 0.1 s. For the same molecule, the “Duration (s), catalepsy” value (catalepsy in rats; 10 mg/kg, p.o., 4 h) was 3.7 ± 1.9 s, the “Duration (s), catalepsy” value (catalepsy in rats; 30 mg/kg, p.o., 1 h) was 0.8 ± 0.2 s and the “Duration (s), catalepsy” value (catalepsy in rats; 30 mg/kg, p.o., 4 h) was 1.0 ± 0.3 s. The “inhibition of human MAGL” value [8] was “did not inhibit”, the “mechanical allodynia (PWT), CCI‐induced neuropathic pain” value ([3]; PKM‐833 30 mg/kg p.o. (3‐30 mg/kg tested)) was “did not attenuate” and the half-life ([9]; iv, 1 mg/kg) was 348 min. The bioavailability ([9]; po) was 41 to 91%, the “formalin‐induced pain responses, late phase” value ([4]; 3 mg/kg p.o. 1 hour before formalin) was “significantly reduced” and the “formalin‐induced pain responses, early phase” value ([4]; 0.3‐3 mg/kg p.o. 1 hour before formalin) was “Neither PKM‐833 nor pregabalin changed”. For the same molecule, the IC50 (human FAAH) was 8.8 ± 3 nM and the “selectivity against other molecular targets” value (human FAAH; FAAH versus 137 other molecular targets) was “more than 200 fold”.
For `NC(=O)c1cccc(-c2cccc(OC(=O)NC3CCCCC3)c2)c1` [URB597, (3'‐(aminocarbonyl)[1,1'‐biphenyl]‐3‐yl)‐cyclohexylcarbamate], the “partial sciatic nerve ligation‐induced mechanical allodynia” value [10] is listed as “had no improvement” and the “spinal nerve ligation‐induced mechanical allodynia” value [11] is listed as “improved”.
For `COc1ccc2cc([C@H](C)C(=O)O)ccc2c1` [Naproxen, (S)‐(+)‐6‐methoxy‐α‐methyl‐2‐naphthaleneacetic acid, reference compound], the “mechanical allodynia (PWT), CFA‐induced inflammatory pain” value ([7]; 15 mg/kg p.o.) was “significantly suppressed”.
